Results published in ChEMBL document CHEMBL3045435, “Synthesis and fungicidal activity of macrolactams and macrolactones with an oxime ether side chain” (J Agric Food Chem, 2007).
Converted amounts (≈) assume the structure as drawn.

These compounds were tested on Pythium aphanidermatum (assay: Fungicidal activity against Pythium aphanidermatum assessed as growth inhibition).
Format: functional, organism-based

SMILES	EC50
CCCON=C1CCCCCCCCCCC(=O)NCCC1	33.3 µg/mL (≈ 107 µM)

What follows are compounds tested on Rhizoctonia solani (assay: Fungicidal activity against Rhizoctonia solani assessed as growth inhibition).
Format: functional, organism-based
Method in brief: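 Mycelium growth rate test on Rhizoctonia solani Kühn. Inhibition rate was measured at 100, 50, 25, 12.5 and 6.25 µg/mL. EC50 was estimated by logistic analysis. A commercial fungicide reference was run under the same conditions.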

SMILES	EC50
CCCON=C1CCCCCCCCCCC(=O)NCCC1	4.6 µg/mL (≈ 14.8 µM)

The compounds below were run on Phytophthora capsici (assay: Fungicidal activity against Phytophthora capsici assessed as growth inhibition).
Format: functional, organism-based

SMILES	EC50
CCCON=C1CCCCCCCCCCC(=O)NCCC1	57.8 µg/mL (≈ 186 µM)

The compounds below were run on Botryosphaeria berengeriana (assay: Fungicidal activity against Botryosphaeria berengeriana Nose (apple ring spot fungi) assessed as growth inhibition).
Format: functional, organism-based

SMILES	EC50
CCCON=C1CCCCCCCCCCC(=O)NCCC1	13.8 µg/mL (≈ 44.4 µM)

Each compound was assayed on Rhizoctonia solani (assay: Fungicidal activity against Rhizoctonia solani by mycelium growth rate test).
Format: functional, organism-based

SMILES	EC50
O=C1CCCCCCCCCC/C(=N\OCc2c(F)cccc2Cl)CCN1	43 µg/mL (≈ 108 µM)
C=CCO/N=C1\CCCCCCCCCCC(=O)NCC1	21.8 µg/mL (≈ 73.9 µM)
CCCCCCCO/N=C1\CCCCCCCCCCC(=O)NCCC1	27.9 µg/mL (≈ 76.1 µM)
O=C1CCCCCCCCCC/C(=N/OCc2c(F)cccc2Cl)CCCN1	2.34 µg/mL (≈ 5.69 µM)
CCCCO/N=C1\CCCCCCCCCCC(=O)NCC1	7.21 µg/mL (≈ 23.2 µM)
CCCCCCCCCCCCCCCCO/N=C1\CCCCCCCCCCC(=O)NCCC1	51.5 µg/mL (≈ 104 µM)
O=C1CCCCCCCCCC/C(=N/OCc2c(F)cccc2Cl)CCN1	1730 µg/mL (≈ 4370 µM)
CCCO/N=C1\CCCCCCCCCCC(=O)NCC1	9.11 µg/mL (≈ 30.7 µM)
C=CCO/N=C1/CCCCCCCCCCC(=O)NCCC1	45.6 µg/mL (≈ 148 µM)
CCCCCCCCCCCCCCCCO/N=C1/CCCCCCCCCCC(=O)NCC1	135 µg/mL (≈ 282 µM)
C=CCO/N=C1/CCCCCCCCCCC(=O)NCC1	44 µg/mL (≈ 150 µM)
O=C1CCCCCCCCCC/C(=N/OCc2ccc([N+](=O)[O-])cc2)CCN1	49.3 µg/mL (≈ 127 µM)
CCCO/N=C1/CCCCCCCCCCC(=O)NCC1	22.1 µg/mL (≈ 74.5 µM)
CCCCO/N=C1\CCCCCCCCCCC(=O)NCCC1	2.34 µg/mL (≈ 7.21 µM)
CCCCO/N=C1/CCCCCCCCCCC(=O)NCC1	55.1 µg/mL (≈ 177 µM)
O=C1CCCCCCCCCC/C(=N\OCc2ccc(F)cc2)CCN1	12.1 µg/mL (≈ 33.3 µM)
CCCCCCCO/N=C1\CCCCCCCCCCC(=O)NCC1	50.3 µg/mL (≈ 143 µM)
O=C1CCCCCCCCCCC(=NOCc2ccccc2)CCCO1	45.1 µg/mL (≈ 126 µM)
CCCCCCCCCCCCCCCCO/N=C1\CCCCCCCCCCC(=O)NCC1	127 µg/mL (≈ 266 µM)
CCCCCCCO/N=C1/CCCCCCCCCCC(=O)NCC1	209 µg/mL (≈ 594 µM)

SMILES	EC50
O=C1CCCCCCCCCC/C(=N\OCc2ccc([N+](=O)[O-])cc2)CCN1	166 µg/mL (≈ 427 µM)
O=C1CCCCCCCCCC/C(=N\OCc2ccc(Cl)cc2Cl)CCN1	106 µg/mL (≈ 256 µM)
CCCON=C1CCCCCCCCCCC(=O)OCCC1	8.08 µg/mL (≈ 25.9 µM)
CC(C)CO/N=C1/CCCCCCCCCCC(=O)NCC1	48.4 µg/mL (≈ 156 µM)
CO/N=C1/CCCCCCCCCCC(=O)NCC1	51.3 µg/mL (≈ 191 µM)
O=C1CCCCCCCCCC/C(=N\OCc2ccc(Cl)cc2)CCCN1	164 µg/mL (≈ 418 µM)
O=C1CCCCCCCCCC/C(=N/OCc2ccc(Cl)cc2)CCN1	97.2 µg/mL (≈ 257 µM)
CCCCCCCCCCCCCCO/N=C1\CCCCCCCCCCC(=O)NCC1	69.1 µg/mL (≈ 153 µM)
C=CCON=C1CCCCCCCCCCC(=O)OCCC1	12.8 µg/mL (≈ 41.2 µM)
CO/N=C1\CCCCCCCCCCC(=O)NCC1	55.8 µg/mL (≈ 208 µM)
O=C1CCCCCCCCCCC(=NOCc2ccc(Cl)cc2)CCCO1	19.6 µg/mL (≈ 49.8 µM)
CCCO/N=C1/CCCCCCCCCCC(=O)NCCC1	13.1 µg/mL (≈ 42.3 µM)
O=C1CCCCCCCCCC/C(=N\OCc2cccnc2)CCN1	52.5 µg/mL (≈ 152 µM)
O=C1CCCCCCCCCCC(=NOCc2c(F)cccc2Cl)CCCO1	51.3 µg/mL (≈ 124 µM)
Cc1ccc(CO/N=C2/CCCCCCCCCCC(=O)NCC2)cc1	111 µg/mL (≈ 310 µM)
O=C1CCCCCCCCCC/C(=N/OCc2ccc(F)cc2)CCN1	74.9 µg/mL (≈ 207 µM)
CCCCCCCCCCCCCCCCO/N=C1/CCCCCCCCCCC(=O)NCCC1	47.8 µg/mL (≈ 96.9 µM)
CCO/N=C1\CCCCCCCCCCC(=O)NCC1	25.8 µg/mL (≈ 91.5 µM)
O=C1CCCCCCCCCC/C(=N/OCc2ccc(Cl)cc2)CCCN1	68.4 µg/mL (≈ 174 µM)
C=CCO/N=C1\CCCCCCCCCCC(=O)NCCC1	15.9 µg/mL (≈ 51.6 µM)

SMILES	EC50
CCCO/N=C1\CCCCCCCCCCC(=O)NCCC1	3.62 µg/mL (≈ 11.7 µM)
O=C1CCCCCCCCCC/C(=N/OCc2ccccc2)CCN1	18.1 µg/mL (≈ 52.7 µM)
CCCCCCCON=C1CCCCCCCCCCC(=O)OCCC1	9.68 µg/mL (≈ 26.3 µM)
CCO/N=C1\CCCCCCCCCCC(=O)NCCC1	22.7 µg/mL (≈ 76.7 µM)
O=C1CCCCCCCCCC/C(=N/OCc2ccccc2)CCCN1	5.84 µg/mL (≈ 16.3 µM)
CC(C)CO/N=C1\CCCCCCCCCCC(=O)NCC1	30.4 µg/mL (≈ 97.8 µM)
Cc1ccc(CO/N=C2\CCCCCCCCCCC(=O)NCC2)cc1	50.5 µg/mL (≈ 141 µM)
COC(=O)Nc1nc2ccccc2[nH]1 [CARBENDAZIM]	1.54 µg/mL (≈ 8.05 µM)
O=C1CCCCCCCCCC/C(=N\OCc2c(F)cccc2Cl)CCCN1	6.21 µg/mL (≈ 15.1 µM)
O=C1CCCCCCCCCC/C(=N/OCc2ccc(Cl)cc2Cl)CCN1	100 µg/mL (≈ 242 µM)
CCCCON=C1CCCCCCCCCCC(=O)OCCC1	13.4 µg/mL (≈ 41 µM)
O=C1CCCCCCCCCC/C(=N\OCc2ccc(Cl)cc2)CCN1	84.8 µg/mL (≈ 224 µM)
O=C1CCCCCCCCCC/C(=N/OCc2cccnc2)CCN1	56.4 µg/mL (≈ 163 µM)
O=C1CCCCCCCCCC/C(=N\OCc2ccccc2)CCCN1	8.28 µg/mL (≈ 23.1 µM)
CCCCCCCO/N=C1/CCCCCCCCCCC(=O)NCCC1	19.2 µg/mL (≈ 52.5 µM)
CCCCO/N=C1/CCCCCCCCCCC(=O)NCCC1	3.97 µg/mL (≈ 12.2 µM)
CCCCCCCCCCCCCCO/N=C1/CCCCCCCCCCC(=O)NCC1	101 µg/mL (≈ 224 µM)
O=C1CCCCCCCCCC/C(=N\OCc2ccccc2)CCN1	7.24 µg/mL (≈ 21 µM)
CCCCCCCCCCCCCCCCON=C1CCCCCCCCCCC(=O)OCCC1	40.4 µg/mL (≈ 81.8 µM)

The compounds below were run on Phyllosticta (assay: Fungicidal activity against Phyllospicpa physaleos Sacc (tomato southern blight fungi) assessed as growth inhibition).
Format: functional, organism-based

SMILES	EC50
CCCON=C1CCCCCCCCCCC(=O)NCCC1	1.9 µg/mL (≈ 6.12 µM)

The compounds below were run on Colletotrichum lagenaria (assay: Fungicidal activity against Colletotrichum lagenaria assessed as growth inhibition).
Format: functional, organism-based

SMILES	EC50
CCCON=C1CCCCCCCCCCC(=O)NCCC1	23.9 µg/mL (≈ 77 µM)

Each compound was assayed on Botrytis cinerea (assay: Fungicidal activity against Botryotinia fuckeliana assessed as growth inhibition).
Format: functional, organism-based

SMILES	EC50
CCCON=C1CCCCCCCCCCC(=O)NCCC1	8.6 µg/mL (≈ 27.7 µM)

What follows are compounds tested on Fusarium oxysporum f. sp. vasinfectum (assay: Fungicidal activity against cotton Fusarium oxysporum f. sp. vasinfectum (fusarium wilt fungi) assessed as growth inhibition).
Format: functional, organism-based

SMILES	EC50
CCCON=C1CCCCCCCCCCC(=O)NCCC1	29 µg/mL (≈ 93.4 µM)

The compounds below were run on Verticillium albo-atrum (assay: Fungicidal activity against Vercicillium albo-atrum assessed as growth inhibition).
Format: functional, organism-based

SMILES	EC50
CCCON=C1CCCCCCCCCCC(=O)NCCC1	19.3 µg/mL (≈ 62.2 µM)

The compounds below were run on Phomopsis asparagi (assay: Fungicidal activity against Phomopsis asparagi assessed as growth inhibition).
Format: functional, organism-based

SMILES	EC50
CCCON=C1CCCCCCCCCCC(=O)NCCC1	12 µg/mL (≈ 38.6 µM)

Each compound was assayed on Alternaria kikuchiana (assay: Fungicidal activity against Alternaria kikuchiana (pear black spot fungi) assessed as growth inhibition).
Format: functional, organism-based

SMILES	EC50
CCCON=C1CCCCCCCCCCC(=O)NCCC1	1.2 µg/mL (≈ 3.86 µM)

These compounds were tested on Alternaria solani (assay: Fungicidal activity against Alternaria solani assessed as growth inhibition).
Format: functional, organism-based

SMILES	EC50
CCCON=C1CCCCCCCCCCC(=O)NCCC1	44.2 µg/mL (≈ 142 µM)

Each compound was assayed on Fulvia fulva (assay: Fungicidal activity against Passalora fulva Cooke (tomato leaf mold fungi) assessed as growth inhibition).
Format: functional, organism-based

SMILES	EC50
CCCON=C1CCCCCCCCCCC(=O)NCCC1	53.1 µg/mL (≈ 171 µM)
